Measured values: publication PMC2949545 (Environment international, 2010)
Values joined by “and” are separate entries in the source; they are usually repeats but may differ in a detail not shown here. Equal entries are not always repeated. Where two headings read alike, the source gives them in different places.

Columns and labels:
LacI gene [1] = test: BigBlue lacI mutant and mutation frequency analysis, female liver; format: in vivo, F344 BigBlue rats
How it was run: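 Female F344 BigBlue rats (lacI transgene), 4/group, got i.p. test compound, positive control or corn oil (5 ml/kg) weekly on PND 37, 44, 51, 58 and were killed on PND75. Genomic DNA from 50 mg central liver was lambda-packaged, infected into E. coli and plated in X-gal top agar overnight. Blue plaques were counted, with >100,000 pfu/animal. Mutant frequency = blue plaques/pfu, per 10^6 ± SE.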

LacI gene [2] = test: LacI gene sequencing, type of mutations; format: in vivo, F344 BigBlue rats; settings: female liver
[3] = Body weight gain during the study period; format: in vivo, F344 BigBlue rats; settings: for reduction of weight gain during the treatment period: versus control
F344 BigBlue rats [4] = test: Organ weights normalized to body weight; format: in vivo
How it was run: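 Rats of both genders, 4/group, were given 4 weekly i.p. doses in corn oil and killed on PND75 by CO2 then cervical dislocation. Liver and other organs were excised and weighed, and weights were expressed as g per 100 g body weight. ANOVA used treatment, gender and their interaction.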

F344 BigBlue rats [5] = test: Histological analysis of spleen, lung and liver; format: in vivo; settings: animal 1 – 4
How it was run: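 In both genders, frozen tissue sampled at PND75 sacrifice (4 weekly i.p. doses, 4 rats/group) was cut into four-micron sections. Sections were stained with hematoxylin/eosin and examined by light microscopy for histological anomalies in each animal.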

liver mRNA = test: Gene expression analysis of female liver RNA; format: in vivo, F344 BigBlue rats
F344 BigBlue rats [6] = settings: Male; animal 1 – 4; previously reported; ref Lehmann et al. 2007; Maddox et al. 2008; cited from earlier work
LacI = settings: ref Lehmann et al. 2007, cited from earlier work
[7] = ref Li et al. 1997; cited from earlier work

Cc1ccc2cc3c(ccc4ccccc43)c3c2c1CC3 [3-MC, 3-Methylcholanthrene, reference compound]
significance of the increase in mutation frequency compared to control (LacI gene [1]): failed marginally to reach statistical significance | Mutants per 10^6 plaques (mutant frequency) (LacI gene [1]; 4 weekly i.p. injections, sacrifice PND75): 48.4 per 10^6 plaques | Mutation Frequency (MF) ± SE (corrected) (LacI gene [1]; after sequencing): 43.5 per 10^6 pfu and 43.5 ± 14.8 per 10^6 pfu | Number of Mutations (corrected) (LacI gene [1]; after sequencing, duplicates and non-mutants excluded): 28 | Deletions, % of total (LacI gene [2]): 18% | Insertions, % of total (LacI gene [2]): 14% | Total Mutations (LacI gene [2]): 28 | Transitions, % of total (LacI gene [2]): 32% | Transversions, % of total (LacI gene [2]): 36% | frameshift mutations (deletions and insertions) observed, number (LacI gene [2]; expected 5 from solvent control proportions): 9 | Deletions, distinct mutations (LacI gene [2]; number): 5 | Insertions, distinct mutations (LacI gene [2]; number): 4 | Transitions, distinct mutations (LacI gene [2]; number): 9 | Transversions, distinct mutations (LacI gene [2]; number): 10 | frameshift mutations (deletions and insertions), % of all mutations (LacI gene [2]; solvent controls 18%): 32% | Weight Gain (average ± StDev) ([3]; Female, control 80.7 ± 7.42): 61.8 ± 7.78 ^# gram | Weight Gain (average ± StDev) ([3]; Male, control 159.7 ± 7.63): 90.4 ± 25.6 gram | reduction of weight gain during the treatment period ([3]; females): 23% | reduction of weight gain during the treatment period ([3]; males): 43% | increase in liver mass compared to corn oil controls (F344 BigBlue rats [4]; female rats): over 30% | increase in lung mass compared to corn oil controls (F344 BigBlue rats [4]; female rats): over 30% | increase in spleen mass compared to corn oil controls (F344 BigBlue rats [4]; female rats): over 30% | liver weight relative to body weight compared to corn oil treated rats (F344 BigBlue rats [4]; female rats): nearly doubled in weight per grams of body weight | relative lung weight (F344 BigBlue rats [4]; female rats): more than doubling of the relative lung weight | spleen, thymus and adrenal gland weights relative to controls (F344 BigBlue rats [4]; females): increased spleen weights and decreased the thymus and adrenal gland weights | Organ Pathology, LIVER (F344 BigBlue rats [5]; Female): only scattered foci of necrosis, prominent Kupffer cells and focal perilobular lymphocytes in two of the four animals | Organ Pathology, LUNG (F344 BigBlue rats [5]; Female): 1: Bronchopneumonia with what looks like early ARDS. Pulmonary edema 2: Bronchopneumonia with what looks like early ARDS more so than #1. Pulmonary edema. 3: Focal acute inflammation with increased intra-alveolar macrophages 4: No abnormality. | Organ Pathology, SPLEEN (F344 BigBlue rats [5]; Female): No abnormality | Organ Pathology, SPLEEN (F344 BigBlue rats [5]; Male): No abnormality | number of unique genes significantly changed (liver mRNA; p < 0.0001 and fold change > 5 versus corn oil control, pooled RNA): Seventyfive | calca (calcitonin/calcitonin-related polypeptide a) expression (liver mRNA; versus corn oil control): up regulated | csda (cold shock domain protein A) expression (liver mRNA; versus corn oil control): up regulated | trib3 (tribbles homolog 3) expression (liver mRNA; versus corn oil control): up regulated | CYP1A2 gene expression increase (liver mRNA; versus corn oil control, up): 58 fold | UGT1A2 gene expression increase (liver mRNA; versus corn oil control, up): 13 fold | akr7a3 (aldo-keto reductases 7a3) expression change (liver mRNA; versus corn oil control, up): 16 fold | bcl10 (B-cell CLL/lymphoma 10) expression change (liver mRNA; versus corn oil control, up): 16.3 fold | ephx1 (epoxide hydrolase 1) expression change (liver mRNA; versus corn oil control, up): 9.9 fold | gdnf (glial cell derived neurotrophic factor) expression change (liver mRNA; versus corn oil control, up): 6.0 fold | glrx1 (glutaredoxin 1) expression change (liver mRNA; versus corn oil control, up): 10.2 fold | hmox1 (heme oxygenase 1) expression change (liver mRNA; versus corn oil control, up): 16.3 fold | mgst2 (microsomal glutathione S-transferase 2) expression change (liver mRNA; versus corn oil control, up): 7.9 fold | ptgs1 (prostaglandin-endoperoxide synthase 1) expression change (liver mRNA; versus corn oil control, up): 27.8 fold | smarcb1 expression change (liver mRNA; versus corn oil control, up): 8.5 fold | Organ Pathology, LIVER (F344 BigBlue rats [6]): centrilobular necrosis, in some cases severe, was the dominat finding | Organ Pathology, LUNG (F344 BigBlue rats [6]): 1: No abnormality 2 + 3: Focal perivascular lymphocytes. 4: Focal perivascular lymphocytes with increased intra-alveolar macrophages. | frameshift mutations, % of mutations (LacI; male livers, control 19%): 27% | increase in mutation frequency (LacI; male rodents, liver): about 5 fold | persistence in the liver [7]: 2 weeks
